Data set [1] in a line: Aqueous kinetic solubility of the compound at pH 7 at 100 uM measured after 1 hr. The format is physicochemical. The note with it: buffer, pH 7, 1 h.
Data set [2] in a line: Therapeutic index, ratio of compound effect for induction of emesis in ICR mouse assessed as reduction in ketamine/xylazine-induced duration of anesthesia at 10 to 30 mg/kg, po to compound effect for memory enhancement effect in ICR mouse assessed as improvement in novel object discrimination at 1 to 3 mg/kg, po. The data set is classed as toxicity, organism-based. The note with it: in vivo. A digest of the protocol: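 Male ICR mice (25–30 g) were gavaged with compound in 5% DMSO, 5% Solutol in PBS. Object recognition ran as 10 min habituation on day 1, 5 min training on day 2 and 5 min testing on day 3, scored as d2 = (b−a)/(a+b). Thirty minutes after an oral dose, ketamine 80 mg/kg plus xylazine 10 mg/kg was given IP, and anesthesia duration was timed from loss to return of the righting reflex. The index compares effective doses in the two tests.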

Data set [3] can be described thus: Protein binding in dog plasma. The format is ADME, cell-free, Canis lupus familiaris. The note with it: read-out: PPB.
For data set [4], the species on record is Homo sapiens. Put plainly: Selectivity ratio of IC50 for recombinant human His6-tagged PDE4B1 UCR1 S133D mutant expressed in baculovirus infected Sf9 insect cells to IC50 for recombinant human His6-tagged PDE4D7 UCR1 S129D mutant expressed in baculovirus infected Sf9 insect cells.
For data set [5], the target named is Cytochrome P450 2C9 (Homo sapiens, UniProt P11712). Put plainly: Inhibition of CYP2C9 (unknown origin) by fluorescence-based assay. The format is ADME. In outline: (§1)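 CYP inhibition run with a fluorescent substrate by a contract laboratory under standard protocols; IC50 reported.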
Chain of Cytochrome P450 2C9 (P11712 whole entry, the tested form may be a part): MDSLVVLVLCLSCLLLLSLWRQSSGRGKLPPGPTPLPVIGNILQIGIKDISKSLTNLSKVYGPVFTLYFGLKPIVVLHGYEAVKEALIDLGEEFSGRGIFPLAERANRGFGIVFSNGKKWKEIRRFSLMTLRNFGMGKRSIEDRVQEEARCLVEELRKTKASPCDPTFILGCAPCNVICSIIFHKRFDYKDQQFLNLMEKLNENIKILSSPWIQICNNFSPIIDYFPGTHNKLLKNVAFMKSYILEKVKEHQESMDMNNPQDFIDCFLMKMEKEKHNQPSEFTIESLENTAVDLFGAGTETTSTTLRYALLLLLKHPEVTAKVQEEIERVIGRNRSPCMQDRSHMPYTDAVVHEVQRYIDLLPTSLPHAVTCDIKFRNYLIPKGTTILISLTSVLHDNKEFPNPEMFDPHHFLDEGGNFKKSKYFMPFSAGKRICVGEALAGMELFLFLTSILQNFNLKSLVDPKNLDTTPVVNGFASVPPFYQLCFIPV
The nature of data set [6]: Inhibition of recombinant human wild-type His6-tagged PDE4D7 UCR1 domain (S129 residues) expressed in baculovirus infected Sf9 insect cells using cAMP as substrate preincubated for 5 to 10 mins followed by substrate addition and measured for 10 mins by yeast myokinase/pyruvate kinase/lactate dehydrogenase-coupled fluorescence assay.
Data set [7] can be described thus: Solubility of the compound in FaSSIF. The data set is classed as physicochemical. The note with it: simulated gi fluid. In outline:
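Kinetic solubility measured in fasted state simulated intestinal fluid (FaSSIF), run by a contract lab using standard protocols.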

A short description of data set [8]: Protein binding in human plasma. Particulars: read-out: PPB. The data set is classed as ADME, cell-free.
Data set [9] has as its system Mus musculus. Nature of the data set: Induction of emesis in ICR mouse assessed as reduction in ketamine/xylazine-induced duration of anesthesia at 10 to 30 mg/kg, po pretreated for 30 mins followed by ketamine/xylazine addition. The data set is classed as organism-based. Particulars: in vivo. In outline:
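Male ICR mice, 25–30 g. Test agents given by oral gavage in 5% DMSO, 5% Solutol in PBS, or rolipram IP; ketamine (80 mg/kg) plus xylazine (10 mg/kg) IP given 30 min after PO or 15 min after IP dosing. Endpoint: time from loss to return of righting reflex.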

Data set [10] in a line: Stability in rat liver microsomes assessed as parent compound remaining at 1 uM measured after 30 mins by LC-MS/MS analysis. The format is ADME, Microsome. The note with it: read-out: Stability. In outline: (§2)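 Liver microsome stability run by a contract lab using standard protocols. Parent compound remaining measured after 30 min incubation.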
Data set [11] concerns the target Cytochrome P450 2C19 (Homo sapiens, UniProt P33261). Put plainly: Inhibition of […] (unknown origin) by fluorescence-based assay. The data set is classed as ADME. In outline: as §1
Data set [12] is described as follows: Stability in monkey liver microsomes assessed as parent compound remaining at 1 uM measured after 30 mins by LC-MS/MS analysis. The format is ADME, Macaca mulatta, Microsome. The note with it: rhesus monkey, read-out: Stability. In outline:
as §2
Background: Microsomes from liver hold many membrane-bound enzymes, among them those of drug oxidation.

Data set [13] concerns Mus musculus. Nature of the data set: Memory enhancement effect in ICR mouse assessed as improvement in novel object discrimination at 1 to 3 mg/kg, po administered via gavage measured for 5 mins by open field test. The data set is classed as functional, organism-based. A digest of the protocol: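 Male ICR mice (25–30 g), dosed by oral gavage in 5% DMSO, 5% Solutol in PBS. Three phases in an open field box: 10 min habituation on day 1, 5 min training with identical objects on day 2, 5 min test with familiar and novel objects on day 3 (24 h delay). Exploration times recorded; discrimination index d2 = (b − a)/(a + b).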

Data set [14] is described as follows: Stability in human liver microsomes assessed as parent compound remaining at 1 uM measured after 30 mins by LC-MS/MS analysis. Particulars: read-out: Stability. The data set is classed as ADME, Microsome. A digest of the protocol: as §2
Data set [15] is described as follows: Efflux ratio of permeability across basal to apical side over apical to basal side in MDCK-MDR1 cells. The data set is classed as ADME, cell-based, Canis lupus familiaris. The note with it: dog.
The nature of data set [16]: Inhibition of recombinant human His6-tagged PDE4D7 UCR1 S129D mutant expressed in baculovirus infected Sf9 insect cells using cAMP as substrate preincubated for 5 to 10 mins followed by substrate addition and measured for 10 mins in presence of BSA by yeast myokinase/pyruvate kinase/lactate dehydrogenase-coupled fluorescence assay.
The target in data set [17] is Cytochrome P450 2D6 (Homo sapiens, UniProt P10635). Put plainly: Inhibition of CYP2D6 (unknown origin) by fluorescence-based assay. The format is ADME. A digest of the protocol: as §1
Chain of Cytochrome P450 2D6 (P10635 whole entry): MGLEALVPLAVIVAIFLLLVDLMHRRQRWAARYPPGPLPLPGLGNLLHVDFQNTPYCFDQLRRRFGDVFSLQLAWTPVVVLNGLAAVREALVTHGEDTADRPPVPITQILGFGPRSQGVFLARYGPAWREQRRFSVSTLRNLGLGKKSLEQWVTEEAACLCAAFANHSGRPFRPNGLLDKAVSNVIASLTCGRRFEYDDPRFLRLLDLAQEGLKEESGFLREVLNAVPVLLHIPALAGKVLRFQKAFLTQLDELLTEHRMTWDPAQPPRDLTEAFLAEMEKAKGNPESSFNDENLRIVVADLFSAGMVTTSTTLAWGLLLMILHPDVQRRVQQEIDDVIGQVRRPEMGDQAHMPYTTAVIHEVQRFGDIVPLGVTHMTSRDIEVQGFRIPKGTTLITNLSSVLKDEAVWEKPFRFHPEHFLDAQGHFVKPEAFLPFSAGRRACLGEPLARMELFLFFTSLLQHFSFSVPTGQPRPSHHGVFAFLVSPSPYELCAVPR
Data set [18] can be described thus: Ratio of AUC in po dosed mouse brain to plasma. The format is ADME, organism-based. In outline:
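Mice were dosed orally in 5% DMSO, 5% Solutol, 90% PBS. Drug exposure was measured in plasma and brain, and the ratio was taken from brain AUC over plasma AUC.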

Data set [19] in a line: Half life in po dosed mouse plasma. The data set is classed as ADME, organism-based. Particulars: in vivo.
The nature of data set [20]: Protein binding in mouse plasma. Particulars: read-out: PPB. The data set is classed as ADME, cell-free.
A short description of data set [21]: Permeability across apical to basal side in MDCK-MDR1 cells. The note with it: dog. The format is ADME, cell-based, Canis lupus familiaris. A digest of the protocol:
(§3)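 Cellular permeability in MDCK-MDR1 cells, apical-to-basal and basal-to-apical, run by a contract lab using standard protocols. Efflux ratio taken as B-A/A-B.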

Data set [22] can be described thus: Stability in human hepatocytes assessed as parent compound remaining measured after 4 hrs by LC-UV/MS/MS analysis. The data set is classed as ADME, cell-based, Hepatocyte. Particulars: read-out: Stability. In outline:
(§4)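 Metabolite identification run with cryopreserved hepatocytes from male Wistar rats and from humans, 0.5×10^6 cells/mL in suspension, incubated 4 h at 37 °C. Incubation medium analysed by LC-UV/MS/MS.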

Data set [23] can be described thus: Protein binding in rat plasma. The data set is classed as ADME, cell-free. Particulars: read-out: PPB.
Data set [24] in a line: Stability in dog liver microsomes assessed as parent compound remaining at 1 uM measured after 30 mins by LC-MS/MS analysis. The format is ADME, Canis lupus familiaris, Microsome. The note with it: read-out: Stability. A digest of the protocol: as §2
Data set [25] deals with Cytochrome P450 3A4 (Homo sapiens, UniProt P08684). Nature of the data set: Inhibition of CYP3A4 (unknown origin) by fluorescence-based assay. The data set is classed as ADME. In outline: as §1
Chain of Cytochrome P450 3A4 (P08684 whole entry): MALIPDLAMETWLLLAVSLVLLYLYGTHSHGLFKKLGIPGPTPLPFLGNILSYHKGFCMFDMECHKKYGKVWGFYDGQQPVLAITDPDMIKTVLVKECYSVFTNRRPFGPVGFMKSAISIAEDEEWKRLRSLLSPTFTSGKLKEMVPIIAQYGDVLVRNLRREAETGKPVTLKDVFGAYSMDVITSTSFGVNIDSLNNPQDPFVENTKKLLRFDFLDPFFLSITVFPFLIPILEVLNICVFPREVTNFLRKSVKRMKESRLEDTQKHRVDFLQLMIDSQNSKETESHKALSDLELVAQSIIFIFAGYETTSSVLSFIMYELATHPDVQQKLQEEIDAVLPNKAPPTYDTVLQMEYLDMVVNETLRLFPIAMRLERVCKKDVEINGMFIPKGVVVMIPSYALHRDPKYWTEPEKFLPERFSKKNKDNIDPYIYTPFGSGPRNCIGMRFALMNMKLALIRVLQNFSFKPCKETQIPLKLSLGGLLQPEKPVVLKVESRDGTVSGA
The nature of data set [26]: Stability in mouse liver microsomes assessed as parent compound remaining at 1 uM measured after 30 mins by LC-MS/MS analysis. The format is ADME, Microsome. Particulars: read-out: Stability. A digest of the protocol:
as §2

Data set [27] is described as follows: Half life in po dosed mouse brain. The data set is classed as ADME, organism-based. Particulars: in vivo.
The species entered for data set [28] is Homo sapiens. Put plainly: Selectivity ratio of IC50 for recombinant human wild-type His6-tagged PDE4D7 UCR1 domain (S129 residues) expressed in baculovirus infected Sf9 insect cells to IC50 for recombinant human His6-tagged PDE4D7 UCR1 S129D mutant expressed in baculovirus infected Sf9 insect cells.
Data set [29] can be described thus: Oral bioavailability in mouse. Particulars: in vivo. The format is ADME, organism-based.
Data set [30] concerns the target 3',5'-cyclic-AMP phosphodiesterase 4B (Homo sapiens, UniProt Q07343, S133D). Nature of the data set: Inhibition of recombinant human His6-tagged PDE4B1 UCR1 S133D mutant expressed in baculovirus infected Sf9 insect cells using cAMP as substrate preincubated for 5 to 10 mins followed by substrate addition and measured for 10 mins by yeast myokinase/pyruvate kinase/lactate dehydrogenase-coupled fluorescence assay.

A short description of data set [31]: Stability in Wistar rat hepatocytes assessed as parent compound remaining measured after 4 hrs by LC-UV/MS/MS analysis. The data set is classed as ADME, cell-based, Hepatocyte. Particulars: read-out: Stability. In outline: as §4
The nature of data set [32]: Inhibition of recombinant human His6-tagged PDE4D7 UCR1 S129D mutant expressed in baculovirus infected Sf9 insect cells using cAMP as substrate preincubated for 5 to 10 mins followed by substrate addition and measured for 10 mins by yeast myokinase/pyruvate kinase/lactate dehydrogenase-coupled fluorescence assay.
Data set [33] is described as follows: Permeability across basal to apical side in MDCK-MDR1 cells. The data set is classed as ADME, cell-based, Canis lupus familiaris. Particulars: dog. A digest of the protocol: as §3
Data set [34] in a line: Drug level in Wistar rat hepatocytes treated with 2-(4-((2-(3-Chlorophenyl)-6-ethylpyrimidin-4-yl)methyl)phenyl)acetamide assessed as metabolite formation measured after 4 hrs by LC-UV/MS/MS analysis. The format is ADME, cell-based, Hepatocyte. A digest of the protocol: (§5)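 Metabolite identification: cryopreserved hepatocytes from male Wistar rat or human, 0.5×10^6 cells/mL in suspension, incubated 4 h at 37 °C; incubation medium analysed by LC-UV/MS/MS.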

A short description of data set [35]: Drug level in human hepatocytes treated with 2-(4-((2-(3-Chlorophenyl)-6-ethylpyrimidin-4-yl)methyl)phenyl)acetamide assessed as metabolite formation measured after 4 hrs by LC-UV/MS/MS analysis. The data set is classed as ADME, cell-based, Hepatocyte. A digest of the protocol:
as §5

Structures are written as SMILES. Converted amounts (≈) assume the structure as drawn. The source made the active and inactive calls. No cut-off for these calls is given here.

Chain of 3',5'-cyclic-AMP phosphodiesterase 4B (Q07343 whole entry S133D): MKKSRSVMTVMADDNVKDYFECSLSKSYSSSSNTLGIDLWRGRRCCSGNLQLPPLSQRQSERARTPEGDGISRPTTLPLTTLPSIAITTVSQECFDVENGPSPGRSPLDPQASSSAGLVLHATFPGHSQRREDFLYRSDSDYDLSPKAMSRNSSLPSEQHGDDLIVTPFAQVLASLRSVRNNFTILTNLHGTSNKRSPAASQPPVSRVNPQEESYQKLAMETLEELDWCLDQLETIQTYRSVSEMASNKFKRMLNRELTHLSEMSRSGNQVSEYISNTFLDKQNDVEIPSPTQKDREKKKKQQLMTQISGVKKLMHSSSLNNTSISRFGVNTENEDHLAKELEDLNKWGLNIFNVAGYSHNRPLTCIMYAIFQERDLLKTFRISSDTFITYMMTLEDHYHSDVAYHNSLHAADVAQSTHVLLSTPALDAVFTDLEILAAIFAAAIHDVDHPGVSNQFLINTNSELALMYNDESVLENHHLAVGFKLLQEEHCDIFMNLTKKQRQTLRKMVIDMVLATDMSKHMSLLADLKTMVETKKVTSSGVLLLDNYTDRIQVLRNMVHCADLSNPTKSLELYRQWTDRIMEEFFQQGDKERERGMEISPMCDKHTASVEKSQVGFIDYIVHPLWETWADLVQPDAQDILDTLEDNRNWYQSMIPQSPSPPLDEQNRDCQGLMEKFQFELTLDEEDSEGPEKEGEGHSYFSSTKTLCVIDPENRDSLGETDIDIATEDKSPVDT
Chain of Cytochrome P450 2C19 (P33261 whole entry): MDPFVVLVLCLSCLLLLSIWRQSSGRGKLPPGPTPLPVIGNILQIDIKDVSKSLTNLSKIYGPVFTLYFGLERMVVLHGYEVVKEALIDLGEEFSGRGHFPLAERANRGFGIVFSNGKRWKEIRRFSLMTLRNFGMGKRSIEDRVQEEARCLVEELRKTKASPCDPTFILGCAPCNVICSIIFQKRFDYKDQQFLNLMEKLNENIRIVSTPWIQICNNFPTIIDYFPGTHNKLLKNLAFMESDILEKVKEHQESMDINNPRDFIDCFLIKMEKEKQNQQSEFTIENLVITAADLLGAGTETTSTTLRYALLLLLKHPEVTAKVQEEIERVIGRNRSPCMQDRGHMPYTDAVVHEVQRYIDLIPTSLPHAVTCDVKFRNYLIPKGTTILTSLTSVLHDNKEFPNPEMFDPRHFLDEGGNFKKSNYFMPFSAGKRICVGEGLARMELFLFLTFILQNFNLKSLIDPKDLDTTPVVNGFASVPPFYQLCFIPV

`CCc1cc(Cc2ccc(CC(N)=O)cc2)nc(-c2cccc(Cl)c2)n1` showed a Kinetic_solubility in data set [1] of less than 1.6 µM. Moreover, the selectivity ratio in data set [2] was 10. The fraction unbound in data set [3], in data set [8], in data set [20] and in data set [23] was 0.002 to 0.005 in each case. The values for the Ratio IC50 in data set [4] and in data set [28] were 132 and 184, respectively. For the same compound, the IC50 is more than 100 µM in [5]; 0.313 µM in data set [6]; 29 µM in data set [11]; more than 100 µM in [17]; 5.9 µM in data set [25]; 0.225 µM in data set [30]. Moreover, in data set [32], the concentration for half-maximal inhibition (IC50) turned out to be 0.0017 µM. In data set [7], this compound came in with a solubility of 100 µM (≈ 36.6 µg/mL). Besides, the Activity result in data set [9] is listed as “Toxic”. The remaining at 0.5 h, 1 µM in [10], in [12], in data set [14], in data set [24] and in data set [26] was 54 to 90% each time. In addition, the outcome in data set [13] was Active. Moreover, the Ratio in data set [15] was determined as 0.9. For the same compound, in [16], the inhibition result was “Active”. In addition, the “Ratio AUC” value in data set [18] is reported as 2.7. Besides, the values for the t1/2 in [19] and in data set [27] were 27.6 min and 26.4 min, respectively. Besides, the figures for the permeability in data set [21] and in [33] were 24.1 ×10⁻⁶ cm/s and 22 ×10⁻⁶ cm/s, respectively. Further, the results for the remaining at 4 h in data set [22] and in data set [31] were 93.2% and 66.8%, respectively. Besides, the bioavailability in data set [29] came out at 53%.
With `CCc1cc(Cc2ccc(CC(=O)O)cc2)nc(-c2cccc(Cl)c2)n1`, the Drug metabolism entry in data set [34] and in data set [35] was “Metabolite_Detected” in each case.

Usually IC50 stands for the concentration that gives 50% inhibition. Broadly, the solubility is how much of the substance goes into solution per volume. The bioavailability is dose-corrected exposure relative to a reference, in per cent.

(Values after ChEMBL document CHEMBL4396869, “Design and Synthesis of Selective Phosphodiesterase 4D (PDE4D) Allosteric Inhibitors for the Treatment of Fragile X Syndrome and Other Brain Disorders” (J Med Chem, 2019).)
